# Source: ChEMBL document CHEMBL4513216, “Probing the Open Global Health Chemical Diversity Library for Multistage-Active Starting Points for Next-Generation Antimalarials” (ACS Infect Dis, 2020)
# Assay: Toxicity liver stage against HepG2, at 10uM
# Format: cell-based
# Design: test concentration 10 uM, cell line HepG2-A16-CD81EGFP
# Conditions: human, HepG2-A16-CD81EGFP cells; read-out: INHIBITION
# Method in brief: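 Uninfected HepG2-A16-CD81EGFP cells, 3 × 10^3 per well, 1536-well, plated on prespotted compound at 10 μM final, parasite-free screening media added to match infected plates; puromycin 10 μM positive, DMSO 0.5% negative; run in parallel with 48 h PbLuc assay at 37 °C, 5% CO2; viability by CellTiter-Glo luminescence, normalized to controls.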
row,Compound,cytotoxicity at 10 µM [%]
1,CN(CC(=O)N1CCc2[nH]c3ccc(F)cc3c2C1)CC1OCCO1,6.19
2,O=C(NC[C@H]1OC[C@@H](NC2CCOCC2)[C@@H]1O)c1cccs1,-1.6
3,O=C(O)Cn1ccc(=O)c2cc(Cl)ccc21,-17.1
4,CN1C(=O)COc2cc(NC(=O)CCc3nc4cccnc4[nH]3)ccc21,-4.13
5,Cc1ccc(C(=O)N2CCC3(CCN(Cc4ccccn4)C3=O)C2)cn1 (stereo unspecified),-145
6,Cc1c(Cc2ccccc2)c(O)nc2nc(N3CCOCC3)nn12,9.76
7,COC(=O)c1cccc(NS(=O)(=O)c2cnc(NC(C)=O)s2)c1,7.21
8,Cc1cn[nH]c1C1COCCN1C(=O)c1cc(F)ccc1F (stereo unspecified),-0.658
9,COCC(=O)N1CCCCC1c1nc(CN(C)C(C)=O)cc(N(C)C)n1 (stereo unspecified),3.37
10,CCCNS(=O)(=O)c1cc2c3c(c1)c(C)cc(=O)n3CCC2,3.94
11,O=C(C1CC1)N1CCC(c2nc(O)c3c(n2)CCN(C2CCCC2)C3)C1 (stereo unspecified),4.66
12,CN1CCC2(CC1)CNC(=O)c1ccccc1O2,-1.24
13,O=C(N1CCCC1)N1CCN(c2ccc(Cl)nn2)C(=O)C1,7.33
14,O=C(O)c1sccc1Oc1ccc(NC(=O)C2CC2)cc1,-4.77
15,CCC1CCCN(S(=O)(=O)c2cnn(C)c2)C1 (stereo unspecified),12.9
16,CC(OCC1CC1)C(=O)NCc1cccc(CN2CCN(C)CC2)c1 (stereo unspecified),0.193
17,CS(=O)(=O)CCNC(=O)Nc1sc2ccccc2c1Cl,41.7
18,CCN(CC1CCOC1)C(=O)CCc1nc(C(C)(C)C)no1 (stereo unspecified),-1.26
19,Cc1cccc(OCC(=O)NS(=O)(=O)Cc2ccccc2)c1,0.224
20,Cc1ccc(N2CCC(NC(C)c3cccs3)CC2)nc1 (stereo unspecified),-9.64
21,Cc1nc(CC(=O)NCCNc2nccc(C(F)(F)F)n2)cs1,14.3
22,CCc1cnc(CN(C)C(=O)Nc2cnc3c(c2)c(C)nn3C)s1,2.37
23,Cc1nn(C)c(C)c1C1CCCN1C(=O)c1ccc(C(N)=O)s1 (stereo unspecified),-1.52

row,Compound,cytotoxicity at 10 µM [%]
1,COc1cc(Cl)ccc1C(=O)NCc1n[nH]c(C)n1,-4.07
2,CCc1c(NCc2ccc(F)cc2)cnn1CC(C)C,3.66
3,O=C(CCc1ccsc1)NCC1CCN(C2CC2)C1 (stereo unspecified),2.63
4,Cc1nsc(N2CCN(CC(=O)N(C3CC3)C(C)C3CC3)CC2)n1 (stereo unspecified),-12.4
5,O=C(CCc1cccs1)Nc1ccnn1C1CCS(=O)(=O)C1 (stereo unspecified),-19.8
6,Cc1c(C(=O)N2CCCOCC2)nnn1-c1cccc2cnccc12,11.8
7,Cc1c(C(=O)N2CC(O)C2)nnn1-c1cccc2cnccc12,3.04
8,CC1CCCN(Cc2ccc(CNC(=O)NCc3ccncc3)cc2)C1 (stereo unspecified),4.64
9,CS(=O)(=O)Cc1ccc(Cl)cc1NCc1cccc(F)c1F,9.2
10,CCc1nc(C(=O)N(CC)CC(=O)Nc2cc(Cl)ccc2C)c[nH]1,8.44
11,CCOCCCNC(=O)c1cc(Br)c2c(c1)OCCO2,-2.21
12,COC(=O)CCSc1nncn1-c1ccc(OC)nc1,-2.09
13,CCN1CCC(NC(=O)NC2CCOc3ccc(Br)cc32)CC1 (stereo unspecified),-1.15
14,CCOC(C)c1nc(CN2CCC(NC(C)C)CC2)cs1 (stereo unspecified),1.1
15,Cc1csc(CNC(=O)NCC(O)c2ccccc2)n1 (stereo unspecified),2.26
16,Cc1ccc(CCCC(=O)N(C)CCN2CCOCC2)cc1,-2.75
17,COC(=O)c1ccoc1CN(C)CC(=O)N(C)C,3.39
18,N#CC1(NC(=O)CNCCn2cccn2)CCCCC1,-7.5
19,Cc1ncc(CN(C)C(=O)Nc2ccc(CN3CCOC3=O)cc2)s1,-2.97
20,O=S(=O)(NC(CO)Cc1c[nH]c2ccccc12)c1cncc(F)c1 (stereo unspecified),12
21,Cc1ccc(NS(=O)(=O)c2cnn(-c3ccccc3)c2)c(C(=O)O)c1,-3.11
22,CCOc1cc(CNC(=O)c2cc(-c3ccccn3)no2)ccn1,1.63
23,Cc1nc(C2CCCC2)sc1C(N)=O,-5.03

row,Compound,cytotoxicity at 10 µM [%]
1,Cc1ccc(S(=O)(=O)NC(=O)COc2ccc(CC#N)cc2)s1,2.52
2,COC(=O)c1cccc(CN(C)Cc2ncnn2C)c1C#N,-4.23
3,c1ccc(Cn2cccn2)c(CNCc2cnc(N3CCCC3)nc2)c1,-5.34
4,CC(Cn1cccn1)NC(=O)N(C)Cc1cnn(C)c1 (stereo unspecified),-5.17
5,CCN(C(=O)c1cc(C)oc1C)C1CC1,-5.89
6,O=C(CN(CC1CCC1)CC(F)(F)F)N1CCOCC1,-13.1
7,CCCC1c2ccccc2CCN1CCS(C)(=O)=O (stereo unspecified),-0.846
8,CC(=O)NC1(C(=O)N(C)Cc2c(C)noc2C)CCCCC1,14.4
9,Cc1ccc(-c2n[nH]cc2CNCC2CCc3nnc(C)n3C2)cc1 (stereo unspecified),-8.35
10,Cn1cc(N2CCC(Nc3ccc4nccnc4n3)C2=O)cn1 (stereo unspecified),-2.47
11,N#Cc1ccc(F)c(CNC(=O)NCCC(=O)NC2CCCC2)c1,-5.95
12,COc1cc(N2CCC3(CC2)CN(C)C(=O)CO3)ncn1,6.5
13,Cc1cccc(CN2CCn3cc(CNC(=O)CC4CC4)nc3C2)n1,-73.2
14,O=C(c1cccs1)N1CCc2ncc(Cn3cncn3)n2CC1,-89.8
15,Cn1cc(CN2CCCC3(CCN(c4cccnc4)C3=O)C2)cn1 (stereo unspecified),-74.9
16,CC(C)NC(=O)C1CN(C(=O)N2CCCC2)CC12CCOCC2 (stereo unspecified),1.08
17,CC(O)c1cccc(N2CCC3(CCC(=O)N(CC(N)=O)C3)CC2)n1 (stereo unspecified),-2.55
18,CCc1ncc2c(n1)CN(c1nccc(C3CCCC3)n1)C2,-1.16
19,O=C(c1ccc(Cn2cnnn2)cc1)N1CC[C@H](CO)[C@H](O)C1,0.529
20,Cc1ccc(CN2C[C@H]3OC(=O)N(Cc4ccccn4)[C@H]3C2)o1,4.16
21,CN1CCCN(C[C@@H]2CN(C(=O)N3CCOCC3)C[C@@H]2CO)CC1,-7.43
22,Cc1nc2ncccn2c1C(=O)N1CCc2[nH]cnc2C1,7.94
23,COc1nccnc1N1CCC2(CC1)[C@H](O)C[C@@H]2OCCN(C)C,4.56

row,Compound,cytotoxicity at 10 µM [%]
1,Cc1ocnc1C(=O)N1CCCC1c1ccc(C(=O)N2CCSCC2)s1 (stereo unspecified),-5.37
2,O=C(c1ccc(-c2cccc3c2CCNC3)o1)N1CCCCC1,3.67
3,COc1cc(-c2nc(CN(CCO)CCO)c(C)o2)ccc1F,-10.2
4,CCC(NC(=O)C1CCN(C(=O)C2CC2)CC1)c1cn2cccnc2n1 (stereo unspecified),0.0482
5,c1cc(CN2CCCC2)cc(-n2ccnc2-c2ccncc2)c1,-1.37
6,Cc1ccccc1C(C(=O)NCCS(C)(=O)=O)N(C)C (stereo unspecified),11.2
7,COCCNc1cc(-c2ccccc2S(N)(=O)=O)c2cc[nH]c2n1,6.68
8,c1cnn(CCC2CCN(Cc3ccc4[nH]ccc4c3)CC2)c1,-7.57
9,CCCOC1CCCN(Cc2nc(-c3cccs3)oc2C)C1 (stereo unspecified),-53.1
10,O=C(N[C@@H]1CCN(C(=O)c2ccc(F)cc2Cl)C[C@H]1O)c1ccccn1,-0.0395
11,O=S(=O)(NCc1ccccc1)NCc1nc(-c2ccncc2)n[nH]1,14.3
12,CCCc1cc(NCc2nc(COC)no2)n2nccc2n1,-0.916
13,COC(=O)c1ccc(CNC(=O)Cc2csc(C(C)=O)c2)cc1,5.03
14,CCOc1ccccc1CN(CC)Cc1ccc(S(C)(=O)=O)cc1,-4.6
15,O=C(NCc1ccoc1)c1ccc(C2CCCN2CC2CCOCC2)s1 (stereo unspecified),6.7
16,CS(=O)(=O)N1CCCn2nc(CNc3cc(C#N)ccn3)cc2C1,-8.5
17,CCN(C)C[C@@H]1CN(Cc2cccc(O)c2)C[C@@H]1CO,-1.13
18,CCc1nc(C)c(-c2nccn2CC2CCN(C3CCCC3)CC2)[nH]1,3.98
19,Nc1nc2c(c(N3CCC(CN4CCCC4=O)CC3)n1)CCNCC2,-3.95
20,CCc1cc(N[C@H]2CCC[C@H]2CO)n2nccc2n1,-10.1
21,Cc1cc(C(F)(F)F)cc(=O)n1Cc1nc(C(C)C)no1,0.9
22,CCN(Cc1ccc(S(C)(=O)=O)cc1)Cc1nc(COC)no1,-10.8
23,CC(C)n1ccnc1C1CCN(C(=O)c2ccc(SCCO)cc2)CC1,-0.232

row,Compound,cytotoxicity at 10 µM [%]
1,Cc1ccc(CC(=O)N2CCCC(c3ccn[nH]3)C2)cn1 (stereo unspecified),0.691
2,CNc1nc(CNC(=O)Nc2ccc([S+](C)[O-])c(F)c2)cs1 (stereo unspecified),-12.2
3,CC(C)c1nc(C2CCCN2C(=O)c2ccc(C#N)cn2)no1 (stereo unspecified),-3.19
4,Cc1nccn1C1CCCN(C(=O)COCC2CC2)C1 (stereo unspecified),-11.7
5,O=C(c1cccnc1N1CCCCC1)N1CCCC(n2ccnc2)C1 (stereo unspecified),-14.4
6,CCN(C(=O)CN(C)C(c1cccc(F)c1)c1ccccn1)C1CC1 (stereo unspecified),-8.65
7,Cc1ccc(C)c(CNC(=O)NC(C)(C(=O)O)c2ccco2)c1 (stereo unspecified),-10.8
8,CN(Cc1cccc(F)c1)C1CCN(CCc2ccccn2)CC1,-5.38
9,Cn1cc(C2CCCN2C(=O)CCCOc2ccc(F)cc2F)cn1 (stereo unspecified),-7.54
10,CC(=O)NC1CCCN(C(=O)NCc2cccnc2N(C)C)C1 (stereo unspecified),-1.97
11,Cc1nc(C)n(CC2CN(c3ncnc4[nH]ccc34)CCO2)n1 (stereo unspecified),0.433
12,Cc1ccc(-c2nc(CN3CCc4nn(C)c(=O)cc4C3)no2)cc1,-8.38
13,CC(C)c1nc(C2CCCN(C(=O)c3ccc4nccn4c3)C2)no1 (stereo unspecified),-0.0722
14,Cc1ccc(CN2CCCC3(CCN(S(C)(=O)=O)C3)C2)o1 (stereo unspecified),2.21
15,COCCNC(=O)[C@H]1C[C@@H]2CCN(CCc3ccccc3)C[C@@H]2O1,-74.5
16,Cc1ccc(N2CCO[C@H]3CN(Cc4ccncc4)C[C@H]32)nn1,1.23
17,Cn1cc(CN2CC[C@@H]3[C@@H]2CCN3C(=O)Cc2cccc(F)c2)cn1,-80
18,CN(Cc1cn2c(n1)CN(c1ncc(F)cn1)CC2)Cc1ccco1,3.96
19,O=C(c1ccncc1F)N1C[C@@H]2CC[C@H]1CN(Cc1cccnc1)C2,3.01
